Measurements reported in ChEMBL document CHEMBL1806428, “Design and synthesis of spiro derivatives of parthenin as novel anti-cancer agents” (Eur J Med Chem, 2011).
Calls of active or inactive are those of the source. The calls are words filed in the database; no cut-off is given here.

Columns and labels:
[1] = Antitumor activity against mouse Ehrlich Ascites tumor xenografted in Swiss albino mouse assessed as decrease in tumor weight at 20 mg/kg, ip administered for 9 days (reference value: 1708+/-51.07 mg); type: functional; settings: route intraperitoneal
[2] = Antitumor activity against mouse Ehrlich Ascites tumor xenografted in Swiss albino mouse assessed as tumor growth inhibition at 20 mg/kg, ip administered for 9 days measured on day 13; type: functional; settings: route intraperitoneal, read-out: GI
Ehrlich [3] = experiment: Antitumor activity against mouse EAC cells transplanted in Swiss albino mouse assessed as decrease in tumor cells in ascetic fluid at 10 mg/kg, ip administered for 9 days (reference value: 4.57+/-0.39 mL); type: functional, organism-based; design: dose 10 mg/kg
In short: (§1)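 EAC ascites model: mice of the same sex, 20 ± 3 g, injected intraperitoneally with 1 × 10^7 cells from a donor bearing 8–10 day old ascites tumor (day 0). Randomised the next day, 7 per test group and 10 controls. Doses were suspended in 1% gum acacia and given i.p. for nine consecutive days; controls received saline 0.2 mL i.p. On day 12, ascitic fluid volume and tumor cell count were measured, and % inhibition was calculated from cell number versus control.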

SW-620 [4] = experiment: Cell cycle arrest in human SW620 cells assessed as increase in sub-G1 DNA content at 10 uM after 24 hrs using propidium iodide staining by flow cytometry (reference value: 3.45%); type: functional
Ehrlich [5] = experiment: Antitumor activity against mouse EAC cells transplanted in Swiss albino mouse assessed as decrease in tumor cells in ascetic fluid at 25 mg/kg, ip administered for 9 days (reference value: 4.57+/-0.39 mL); type: functional, organism-based; design: dose 25 mg/kg
[6] = Antitumor activity against mouse EAC cells transplanted in Swiss albino mouse assessed as tumor growth inhibition at 25 mg/kg, ip administered for 9 days (reference value: 4.57+/-0.39 mL); type: functional; settings: Ehrlich, 216 h, route intraperitoneal, read-out: GI
[7] = Antitumor activity against mouse Ehrlich Ascites tumor xenografted in Swiss albino mouse assessed as decrease in tumor weight at 10 mg/kg, ip administered for 9 days (reference value: 1708+/-51.07 mg); type: functional; settings: route intraperitoneal
Mus musculus [8] = experiment: Toxicity in ip dosed Swiss albino mouse transplanted with mouse EAC cells assessed as mortality administered for 9 days; type: organism-based, Ehrlich; settings: in vivo, 216 h; in short: as §1
[9] = Antitumor activity against mouse EAC cells transplanted in Swiss albino mouse assessed as tumor growth inhibition at 100 mg/kg, ip administered for 9 days (reference value: 4.57+/-0.39 mL); type: functional; settings: Ehrlich, 216 h, route intraperitoneal, read-out: GI
[10] = Antitumor activity against mouse EAC cells transplanted in Swiss albino mouse assessed as tumor growth inhibition at 10 mg/kg, ip administered for 9 days (reference value: 4.57+/-0.39 mL); type: functional; settings: Ehrlich, 216 h, route intraperitoneal, read-out: GI; in short: as §1
[11] = Antitumor activity against mouse Ehrlich Ascites tumor xenografted in Swiss albino mouse assessed as tumor growth inhibition at 25 mg/kg, ip administered for 9 days measured on day 13; type: functional; settings: route intraperitoneal, read-out: GI
SW-620 [12] = experiment: Cell cycle arrest in human SW620 cells assessed as increase in sub-G1 DNA content at 50 uM after 24 hrs using propidium iodide staining by flow cytometry (reference value: 3.45%); type: functional
Ehrlich [13] = experiment: Antitumor activity against mouse EAC cells transplanted in Swiss albino mouse assessed as decrease in tumor cells in ascetic fluid at 100 mg/kg, ip administered for 9 days (reference value: 4.57+/-0.39 mL); type: functional, organism-based; design: dose 100 mg/kg
SW-620 [14] = experiment: Induction of apoptosis in human SW620 cells assessed as blockage of G1-phase at 50 uM after 24 hrs using propidium iodide staining by flow cytometry; type: functional, cell-based
[15] = Antitumor activity against mouse Ehrlich Ascites tumor xenografted in Swiss albino mouse assessed as tumor growth inhibition at 10 mg/kg, ip administered for 9 days measured on day 13; type: functional; settings: route intraperitoneal, read-out: GI
[16] = Antitumor activity against mouse EAC cells transplanted in Swiss albino mouse assessed as decrease in astic fluid volume at 100 mg/kg, ip administered for 9 days (reference value: 4.57+/-0.39 mL); type: functional, Ehrlich; settings: route intraperitoneal
Mus musculus [17] = experiment: Toxicity in Swiss albino mouse model of Ehrlich Ascites tumor assessed as mortality at 200 mg/kg, ip administered for 9 days measured on third day; type: organism-based; design: dose 200 mg/kg, route intraperitoneal; settings: in vivo, 216 h
[18] = target: Transcription factor p65 (Homo sapiens) (UniProt Q04206); experiment: Inhibition of NF-kappaB p65 subunit transcriptional activity in human SW620 cells at 5 uM by Western blot analysis; type: cell-based; settings: SW-620
In short: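 SW-620 cells (5 × 10^6) exposed to 5 for the indicated times. Washed in ice-cold PBS, lysed in Hepes pH 7.9 buffer with KCl, EDTA, EGTA, DTT, PMSF, NaF, vanadate and protease inhibitors, then NP-40 0.5%. Cytosol taken after 8000 × g. Nuclear fraction extracted with 20% glycerol and 0.4 M KCl on ice for 30 min, spun at 13,000 × g. NF-κB assessed by western blot.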

Ehrlich [19] = experiment: Antitumor activity against mouse EAC cells transplanted in Swiss albino mouse assessed as decrease in tumor cells in ascetic fluid at 50 mg/kg, ip administered for 9 days (reference value: 4.57+/-0.39 mL); type: functional, organism-based; design: dose 50 mg/kg
[20] = Antitumor activity against mouse Ehrlich Ascites tumor xenografted in Swiss albino mouse assessed as decrease in tumor weight at 25 mg/kg, ip administered for 9 days (reference value: 1708+/-51.07 mg); type: functional; settings: route intraperitoneal
[21] = Antitumor activity against mouse Ehrlich Ascites tumor xenografted in Swiss albino mouse assessed as tumor growth inhibition at 100 mg/kg, ip administered for 9 days measured on day 13; type: functional; settings: route intraperitoneal, read-out: GI
Ehrlich [22] = experiment: Antitumor activity against mouse EAC cells transplanted in ip dosed Swiss albino mouse assessed as tumor growth inhibition administered for 9 days; type: functional, organism-based; in short: as §1
SW-620 [23] = experiment: Induction of apoptosis in human SW620 cells assessed as DNA fragmentation at 50 uM after 24 hrs by gel electrophoresis; type: functional, cell-based
In short: (§2)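 SW-620 cells (2 × 10^6 per 60 mm plate) treated for 24 h at 10, 50 or 100. Pellets lysed in 10 mM EDTA, 50 mM Tris pH 8.0, 0.5% SDS and proteinase K 0.5 mg/mL at 50 °C for 1 h. DNA heated briefly to 70 °C and run on 1.5% agarose at 50 V for 2–3 h. Untreated cells served as control; camptothecin as positive control.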

[24] = Antitumor activity against mouse EAC cells transplanted in Swiss albino mouse assessed as decrease in astic fluid volume at 25 mg/kg, ip administered for 9 days (reference value: 4.57+/-0.39 mL); type: functional, Ehrlich; settings: route intraperitoneal
[25] = Antitumor activity against mouse EAC cells transplanted in Swiss albino mouse assessed as decrease in astic fluid volume at 10 mg/kg, ip administered for 9 days (reference value: 4.57+/-0.39 mL); type: functional, Ehrlich; settings: route intraperitoneal; in short: as §1
[26] = Antitumor activity against mouse EAC cells transplanted in Swiss albino mouse assessed as tumor growth inhibition at 50 mg/kg, ip administered for 9 days (reference value: 4.57+/-0.39 mL); type: functional; settings: Ehrlich, 216 h, route intraperitoneal, read-out: GI
SW-620 [27] = experiment: Induction of apoptosis in human SW620 cells assessed as DNA fragmentation at 100 uM after 24 hrs by gel electrophoresis; type: functional, cell-based; in short: as §2
[28] = Partition coefficient, log P of the compound; type: physicochemical; settings: octanol/water
SW-620 [29] = experiment: Cell cycle arrest in human SW620 cells assessed as increase in sub-G1 DNA content at 1 uM after 24 hrs using propidium iodide staining by flow cytometry (reference value: 3.45%); type: functional
[30] = Antitumor activity against mouse Ehrlich Ascites tumor xenografted in Swiss albino mouse assessed as decrease in tumor weight at 100 mg/kg, ip administered for 9 days (reference value: 1708+/-51.07 mg); type: functional; settings: route intraperitoneal
[31] = Antitumor activity against mouse Ehrlich Ascites tumor xenografted in Swiss albino mouse assessed as tumor growth inhibition at 50 mg/kg, ip administered for 9 days measured on day 13; type: functional; settings: route intraperitoneal, read-out: GI
[32] = Antitumor activity against mouse EAC cells transplanted in Swiss albino mouse assessed as decrease in astic fluid volume at 50 mg/kg, ip administered for 9 days (reference value: 4.57+/-0.39 mL); type: functional, Ehrlich; settings: route intraperitoneal
PC-3 = experiment: Cytotoxicity against human PC3 cells assessed as cell growth after 48 hrs by sulforhodamine B assay; type: functional, cell-based; settings: Homo sapiens, PC-3, 48 h
In short: (§3)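 Log-phase cells seeded at 10^4/well and allowed to attach for 24 h at 37 °C, 5% CO2. Exposed for 48 h to 0.1–100 (1:10 serial dilutions), four replicate wells per condition. Fixed with cold 50% TCA for 1 h at 4 °C, stained with sulforhodamine B, dye dissolved in Tris, OD read at 540 nm. Blank-subtracted growth expressed relative to untreated cells (100%); IC50 reported.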

Mus musculus [33] = experiment: Antitumor activity against mouse Ehrlich Ascites tumor xenografted in ip dosed Swiss albino mouse assessed as tumor growth administered for 9 days; type: functional, organism-based
SW-620 [34] = experiment: Cell cycle arrest in human SW620 cells assessed as increase in sub-G1 DNA content at 5 uM after 24 hrs using propidium iodide staining by flow cytometry (reference value: 3.45%); type: functional
Mus musculus [35] = experiment: Toxicity in Swiss albino mouse transplanted with EAC cells assessed as mortality at 200 mg/kg, ip administered for 9 days measured on day 3rd; type: organism-based, Ehrlich; design: dose 200 mg/kg, route intraperitoneal; settings: in vivo, 216 h; in short: as §1
SW-620 [36] = experiment: Cytotoxicity against human SW620 cells assessed as cell growth after 48 hrs by sulforhodamine B assay; type: functional, cell-based; settings: Homo sapiens, SW-620, 48 h; in short: as §3
DU-145 = experiment: Cytotoxicity against human DU145 cells assessed as cell growth after 48 hrs by sulforhodamine B assay; type: functional, cell-based; settings: Homo sapiens, DU-145, 48 h; in short: as §3
[37] = Antitumor activity against mouse Ehrlich Ascites tumor xenografted in Swiss albino mouse assessed as decrease in tumor weight at 50 mg/kg, ip administered for 9 days (reference value: 1708+/-51.07 mg); type: functional; settings: route intraperitoneal

Sequence of Transcription factor p65 (Homo sapiens) (Q04206 whole entry): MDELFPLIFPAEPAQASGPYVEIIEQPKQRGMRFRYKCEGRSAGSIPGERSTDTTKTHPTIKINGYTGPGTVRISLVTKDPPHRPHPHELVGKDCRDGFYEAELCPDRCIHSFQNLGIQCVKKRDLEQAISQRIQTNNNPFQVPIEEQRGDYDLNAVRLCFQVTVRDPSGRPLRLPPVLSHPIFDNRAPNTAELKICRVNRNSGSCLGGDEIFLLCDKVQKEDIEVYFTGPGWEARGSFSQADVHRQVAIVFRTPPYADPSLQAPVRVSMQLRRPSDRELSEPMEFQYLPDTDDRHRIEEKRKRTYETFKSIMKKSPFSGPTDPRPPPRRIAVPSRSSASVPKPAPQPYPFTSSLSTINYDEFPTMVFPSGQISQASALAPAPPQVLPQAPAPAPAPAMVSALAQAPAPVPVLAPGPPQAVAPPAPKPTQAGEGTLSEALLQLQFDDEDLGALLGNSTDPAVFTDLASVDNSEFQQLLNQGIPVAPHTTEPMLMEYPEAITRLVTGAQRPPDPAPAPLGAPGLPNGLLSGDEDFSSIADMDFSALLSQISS

Compound: O=c1[nH]cc(F)c(=O)[nH]1 [FLUOROURACIL]
- Activity [1]: 832.28 mg
- inhibition in vivo at 20 mg/kg [2]: 51.3%

Compound: C[C@H]1CC[C@@H]2[C@@H](OC(=O)[C@]23CC(c2c4ccccc4cc4ccccc24)=NO3)[C@]2(C)C(=O)C=C[C@@]12O
- Activity (Ehrlich [3]): Active
- Activity (SW-620 [4]): 33.2%
- Activity (Ehrlich [5]): Active
- inhibition in vivo at 25 mg/kg [6]: 19.2%
- Activity [7]: 1547.14 mg
- Activity (Mus musculus [8]): Toxic
- inhibition in vivo at 100 mg/kg [9]: 60.5%
- inhibition in vivo at 10 mg/kg [10]: 7.74%
- inhibition in vivo at 25 mg/kg [11]: 15.4%
- Activity (SW-620 [12]): 55%
- Activity (Ehrlich [13]): Active
- Activity (SW-620 [14]): Active
- inhibition in vivo at 10 mg/kg [15]: 9.44%
- Activity [16]: 2.07 mL
- Activity (Mus musculus [17]): Toxic
- inhibition [18]: Active
- Activity (Ehrlich [19]): Active
- Activity [20]: 1445.71 mg
- inhibition in vivo at 100 mg/kg [21]: 35.1%
- growth inhibition (GI) (Ehrlich [22]): Dose-dependent effect
- Activity (SW-620 [23]): Active
- Activity [24]: 3.62 mL
- Activity [25]: 4.07 mL
- inhibition in vivo at 50 mg/kg [26]: 27.2%
- Activity (SW-620 [27]): Active
- logP [28]: 3.71
- Activity (SW-620 [29]): 6.58%
- Activity [30]: 1108.57 mg
- inhibition in vivo at 50 mg/kg [31]: 22%
- Activity [32]: 2.85 mL
- IC50 (PC-3): 4.9 µM
- growth inhibition (GI) (Mus musculus [33]): Dose-dependent effect
- Activity (SW-620 [34]): 33.09%
- Activity (Mus musculus [35]): Toxic
- IC50 (SW-620 [36]): 4.3 µM
- IC50 (DU-145): 4.6 µM
- Activity [37]: 1332.14 mg
